# NR2E3 ag-1 – human photoreceptor-specific nuclear receptor agonism; Q9Y5X4; AID 602229; inhibition of corepressor binding, % at 3.98 µM; 0.35% of 360,000 active; CHO-S Gal4-NCOR/VP16-NR2E3 two-hybrid, luciferase;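 active = inhibition above the mean of all tested compounds plus 3 SD, cut at about 70% in these data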;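 also: 0% = DMSO with NR2E3 transfected cells and 100% = cells lacking NR2E3 construct; higher means lower luciferase signal from less NR2E3 corepressor binding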
# Target sequence (Q9Y5X4 whole entry, looked up, the tested form may be a part): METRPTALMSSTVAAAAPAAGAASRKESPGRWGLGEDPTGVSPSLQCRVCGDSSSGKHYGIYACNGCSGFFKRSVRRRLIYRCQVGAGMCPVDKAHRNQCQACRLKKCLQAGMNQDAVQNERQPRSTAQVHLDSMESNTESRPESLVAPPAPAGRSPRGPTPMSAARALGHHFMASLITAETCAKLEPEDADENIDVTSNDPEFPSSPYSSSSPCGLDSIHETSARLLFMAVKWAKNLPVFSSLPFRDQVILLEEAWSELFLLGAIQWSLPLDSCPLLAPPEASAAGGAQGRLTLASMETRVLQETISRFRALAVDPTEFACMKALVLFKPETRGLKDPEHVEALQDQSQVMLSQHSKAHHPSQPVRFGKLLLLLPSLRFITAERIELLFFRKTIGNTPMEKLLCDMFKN
# NR2E3 ag-2 – NR2E3 (human) agonism; AID 2300; GST-NR2E3/biotin-RetCOR TR-FRET, 1536-well; inhibition of corepressor binding, % at 4.78 µM; 0.12% of 320,000 active;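 active = percent inhibition above the cutoff of mean plus 3 SD of all tested compounds, set per screening campaign, cut at about 20% in these data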;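 also: 0% = DMSO wells and 100% = biotin wells as full block of FRET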
#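 Material: NR2E3–RetCOR corepressor complex / Incubation: Compound–protein incubation for 5 h at 4 °C / Dosing: compound at 4.8 µM, single dose / Detection: time-resolved FRET / Benchmarks: high control biotin, low control 0.6% DMSO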
# PG9 Ab binder – small molecules binding HIV-1 gp120 antibody PG9; TR-FRET gp120-PG9 antibody binding; inhibition, % at 6.7 µM; 0.43% of 360,000 active; AID 624416; in the data active = inhibition above about 8.5%
# NR1D1 modulator – modulators of human Rev-erb alpha DNA binding; P20393; Rev-erbα–FITC-DNA binding, fluorescence polarization, 90 min; activity, % at 10 µM; 0.79% of 370,000 active; AID 1259318;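 active = activity above about 14%, limit read from the data; passing the limit was not always enough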;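 also: 0% = DMSO wells with 35 nM protein and 100% = DMSO wells with 750 nM protein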
# Rev-erbA confirm – Rev-erb alpha (human) modulation, hit confirmation. shares compounds with NR1D1 modulator. Rev-erb alpha FITC-DNA binding, fluorescence polarization, 90 min. activation, % at 25 µM. 61% of 3,000 active;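 active = activation at or above a set limit, or at least 3 SD above the negative control mean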;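 also: 0% = 35 nM protein with DMSO and 100% = 750 nM protein high control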
# RORg DNA counter – affects RORgamma DNA binding in a Rev-erb alpha counter-screen; shares compounds with NR1D1 modulator; purified RORgamma protein-FITC-DNA binding, fluorescence polarization; IC50, µM; 8% of 910 active; AID 1259320;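 active = Compounds whose fitted half-maximal concentration for disrupting protein-DNA binding is below 10 micromolar; the record names Rev-erb in its text, so the target is in doubt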
# Active calls of the source: *; i = inactive; · = no result shown. An excerpt weighted towards active compounds, which were near 1.4% of everything screened.
SMILES,NR2E3 ag-1,NR2E3 ag-2,PG9 Ab binder,NR1D1 modulator,Rev-erbA confirm,others
N#CCNC(=O)c1nn2c(C(F)(F)F)cc(-c3ccccc3)nc2c1Br,-10,0,-1,57*,31*,RORg DNA counter=>40
Cc1cc(OCCCC(=O)NCCc2ccccn2)ccc1Cl,4,2,-1,0,·,
Cc1sc2nc(-c3cccnc3)[nH]c(=O)c2c1-c1ccccc1,-6,6,0,-3,·,
CCc1cc2c(C)ccc(C)c2nc1SCC(=O)Nc1c[nH]c(=O)[nH]c1=O,-29,3,6,53*,44*,RORg DNA counter=>40
OC(c1cc(F)cc(Cl)c1)c1ncc(-c2ccc3ccccc3c2)[nH]1 (centres undefined),22,·,0,14*,-4,
O=C1C2C3C=CC(C3)C2C(=O)N1c1cccc(-c2nc3ccccc3o2)c1 (centres undefined),-5,1,1,29*,12,
N#CCCn1c(-c2nonc2NC(=O)c2ccccc2Cl)nc2ccccc21,-11,4,-2,77*,22*,
CN(CC(=O)Nc1ccc(F)c(F)c1F)C(=O)CCc1nc2sc3c(c2c(=O)[nH]1)CCCC3,1,-2,0,19*,17,
COc1ccc2c(c1)c1nc3n(c(=O)c1n2CC(=O)Nc1cc(C)[nH]n1)CCS3,·,-3,-1,19*,-1,
COc1ccc2c(c1)c(=O)oc1cc(OCC(=O)NC3CC3)ccc12,-20,0,-2,24*,34*,RORg DNA counter=i
COc1ccc(C(=O)Nc2ccc3c(c2)C(=O)c2ccccc2C3=O)cc1OC,-6,0,-1,-27,·,
COc1ccc(NC(C)C(=O)N/N=C/c2cc(Br)ccc2OC)cc1 (centres undefined),-4,1,-1,5,·,
Cc1ccc2nc(-c3ccc(NC(=O)CCS(=O)(=O)c4ccccc4)cc3)sc2c1,-135,2,0,19*,23*,
CC(Sc1nc2ccccc2c(=O)n1C)C(=O)Nc1ccc2c(c1)OCCO2 (centres undefined),-5,2,2,27*,12*,
CCN(Cc1ccccc1)C(c1cc2ccc(C)cc2[nH]c1=O)c1nnnn1CCOC (centres undefined),-5,-2,-2,0,·,
O=C(c1ccc(Cn2c(=O)[nH]c3ccsc3c2=O)cc1)N1CCN(c2ccccc2)CC1,-5,3,0,1,·,
COc1cccc(C(=O)n2ccc3ccc(-c4ccc5ccn(Cc6ccccc6)c5c4)cc32)c1,·,·,·,24*,52*,RORg DNA counter=6.8*
O=C(Nc1ccc(Oc2ccccc2)cc1)c1csc(COCCO)n1,-37,·,-2,15*,1,
Cc1ccc(OCC(=O)NNC(=O)C2CCN(c3nc(C)cc(C)n3)CC2)cc1,-3,3,-2,23*,-1,
O=C1C=CC(=NN=C(c2ccccc2)c2ccccc2)C=C1,-18,·,0,6,·,
CCOc1cccc(C2C(C(=O)c3ccc(C)o3)=C(O)C(=O)N2c2nccs2)c1 (centres undefined),-6,19,6,-2,·,
CCn1cc(CN(C)S(=O)(=O)c2cccc([N+](=O)[O-])c2)cn1,-3,4,-1,2,·,
CCc1cc2cc3c(cc2nc1SCC(=O)Nc1nnc(C)s1)OCCO3,-8,2,2,60*,41*,RORg DNA counter=>40
COc1ccccc1N1CCN(S(=O)(=O)c2ccc(-c3ccc(=O)[nH]n3)o2)CC1,-6,1,2,-1,·,
CCN1C(=O)c2cccc3c(Cl)ccc1c23,8,1,-2,3,·,
SMILES,NR2E3 ag-1,NR2E3 ag-2,PG9 Ab binder,NR1D1 modulator,Rev-erbA confirm,others
O=C(NCc1ccccc1)[C@@H]1CCCN1C(=O)[C@H]1CCCN1C(=O)c1ccc(Cl)cc1,·,·,1,-2,·,
Clc1ccc(-c2ccnc(Oc3cc(Cl)ccc3Cl)n2)cc1,-9,2,1,35*,39*,RORg DNA counter=>40
COc1ccc(-c2nc(C#N)c(NC(C)c3ccccc3)o2)cc1OC (centres undefined),-23,5,2,-4,·,
Cc1ccc2sc(N3CCN(C(=O)c4ccc([N+](=O)[O-])o4)CC3)nc2c1C,-1,-4,-1,5,·,
O=C(O)CSc1nnc(-c2cccs2)n1-c1ccc(Cl)cc1,1,0,1,0,·,
CSc1ccccc1C(=O)Nc1nc2ccccc2[nH]1,-64,6,0,-2,·,
O=C(OCCC12CC3CC(CC(C3)C1)C2)c1ccc(NCc2cc(O)ccc2O)cc1,29,·,-2,-4,·,
CC1(C(=O)NCCC(F)(F)F)Cc2c(-c3ccccc3)ccnc2O1 (centres undefined),23,·,-2,-6,·,
CN(C)c1ccc(N=Nc2ccccc2C(=O)OCC(=O)N2CCCC2)cc1,-56,-3,-8,36*,40*,RORg DNA counter=1.2*
Cc1[nH]c2ccccc2c1/C=C/c1cc[n+](C)cc1,-18,·,-22,251*,172*,RORg DNA counter=>40
Cc1[nH]nc(NCCO)c1[N+](=O)[O-],-8,-9,0,2,·,
CCCCOc1ccc(C(=O)n2ccc3ccc(-c4ccc5ccn(Cc6cccc(C(=O)OC)c6)c5c4)cc32)cc1,·,·,·,37*,21*,
CCOc1ccc(NS(=O)(=O)c2ccc(C(=O)N3CCN(c4ncccn4)CC3)cc2)cc1,29,6,1,1,·,
OC1(c2ccccc2)CC(c2ccccc2)c2ccccc2O1 (centres undefined),9,·,-1,-3,·,
COc1cc(C(=O)Nc2nc3ccc4nc(C)sc4c3s2)cc(OC)c1OC,-4,1,-3,115*,8,
CCCOc1ccc(-c2nc(CSCC(=O)NC3CC3)c(C)o2)cc1,·,·,·,3,·,
CCn1c(=O)c(C(=O)NNC(=O)Cc2ccccc2)c(O)c2ccccc21,-20,5,-2,33*,11,
O=C(CNC(=O)c1ccccc1)NCCCSc1ccccc1,-15,·,0,1,·,
CCOc1ccccc1NC(=O)c1sc2nc(C)nc(N3CCOCC3)c2c1C,5,-4,0,41*,7,
COCCN(Cc1cc2cc(C)ccc2n2nnnc12)C(=S)Nc1ccc(C)cc1,4,-1,2,104*,49*,RORg DNA counter=>40
CC1CCCCN1C(=O)c1cc(S(=O)(=O)N2CCOCC2)ccc1Cl (centres undefined),-11,·,1,5,·,
COc1ccc2nc(SCC(=O)Nc3ccc(S(=O)(=O)N4CCCC4)cc3)c(C#N)cc2c1,-23,-1,-2,109*,74*,RORg DNA counter=>40
O=C(Nc1ccnc(-c2cccnc2)n1)c1ccc(Cl)cc1,-14,-33,-1,45*,41*,RORg DNA counter=>40
CCOC(=O)c1c(NC(=O)CSc2nc3ccccc3c(=O)n2-c2ccc(F)cc2)sc(C(C)=O)c1C,-5,-1,0,114*,30*,
Cn1c(SCC(=O)NCc2ccc3c(c2)OCO3)nc2c(c1=O)SCC2,-18,4,2,0,·,
S=C(NCCCc1ccccc1)NC1CCCCC1,-22,-1,-3,-2,·,
COc1ccc(N2CCN(c3ccc(NC(=O)C4CCCCC4)cc3C#N)CC2)cc1,-1,0,5,30*,11,
